From ChEMBL document CHEMBL4834396, “Molecular Recognition and Imaging of Human Telomeric G-Quadruplex DNA in Live Cells: A Systematic Advancement of Thiazole Orange Scaffold To Enhance Binding Specificity and Inhibition of Gene Expression” (J Med Chem, 2021)
The source made the active and inactive calls. The calls are words filed in the database; no cut-off is given here.

Legend:
[1] = tested on: DNA; assay: Binding affinity to ds26 DNA (unknown origin) assessed as equilibrium binding constant at 5 uM at 25 degreeC by […]; format: nucleic-acid assay
How it was run: (§1)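 Fluorescence titration: ligand 5 μM in 10 mM Tris-HCl pH 7.4 with 60 mM KCl, nucleic acid added until saturation, 25 °C. Keq from nonlinear fit of F/F0 to an independent-site model.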

[2] = tested on: Quadruplex DNA; assay: Binding affinity to c-myc promoter G-quadruplex DNA Pu22 (unknown origin) assessed as equilibrium binding constant at 5 uM at 25 degreeC by […]; format: nucleic-acid assay; how it was run: as §1
[3] = tested on: Quadruplex DNA; assay: Binding affinity to telomeric Htg24 G-quadruplex DNA (unknown origin) assessed as emission wavelength at 480 to 483 nm at pH 7.4 by spectrophotometric method; format: nucleic-acid assay
[4] = molecular target: Quadruplex DNA; assay: Binding affinity to telomeric Htg24 G-quadruplex DNA (unknown origin) assessed as dissociation constant by isothermal titration calorimetric analysis; format: nucleic-acid assay
How it was run: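 ITC at 25 °C: DNA preannealed at 95 °C for 5 min, cooled and held at 4 °C overnight, in 25 mM KH2PO4, 60 mM KCl, pH 7.4, 0.5% DMSO. DNA 10 μM in cell, ligand 500 μM in syringe; 19 injections of 4 s, 150 s apart, 750 rpm stirring; blank heat subtracted before model fitting.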

[5] = tested on: Quadruplex DNA; assay: Binding affinity to telomeric Htg24 G-quadruplex DNA (unknown origin) assessed as decrease in peak intensity at guanine base G15 at 5 uM under pH condition 7.4 by spectrophotometric titration analysis; format: nucleic-acid assay
[6] = tested on: Quadruplex DNA; assay: Binding affinity to G4 quadruplex DNA in human HeLa cells assessed as increase in number of BG4 foci at 10 to 20 uM; format: cell-based; settings: dose 10-20 µM
[7] = tested on: HeLa; assay: Downregulation of hTERT mRNA expression in human HeLa cells at 5 to 20 uM by qRT-PCR analysis; format: functional, cell-based; settings: dose 5-20 µM
How it was run: (§2)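 HeLa cells were treated with graded compound concentrations, then incubated 36 h. RNA was extracted with Trizol/chloroform, reverse transcribed and quantified by qRT-PCR. GAPDH served as internal control, with relative expression by the ΔΔCt method; three independent experiments, mean ± SD.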

[8] = tested on: HeLa; assay: Downregulation of hTERC mRNA expression in human HeLa cells at 5 to 20 uM by qRT-PCR analysis; format: functional, cell-based; settings: dose 5-20 µM; how it was run: as §2
[9] = Drug uptake in nucleolus of human U87 cells assessed as imaging of G-quadruplex at 5 uM for 30 mins followed by co-staining with DAPI and measured after 10 mins by confocal laser fluorescence microscopic analysis; format: ADME, subcellular; settings: u-87mg atcc, 40 min
How it was run: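 Live U87 cells were co-stained with ligand (5 μM, 30 min) and DAPI (1 μM, 10 min). Confocal imaging used excitation at 402 nm for DAPI and 488 or 571 nm for the ligand.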

[10] = Drug uptake in nucleolus of human U87 cells assessed as disappearance of fluorescence signal at 5 uM for 30 mins co-stained with DAPI for 10 mins followed by treating with DNase and measured after 30 mins by confocal laser fluorescence microscopic analysis; format: ADME, subcellular; settings: u-87mg atcc, 1.167 h, time 70 min
[11] = tested on: HepG2; assay: Antiproliferative activity against human HepG2 cells assessed as reduction in cell viability […] by MTT assay; format: functional, cell-based
[12] = tested on: MCF7; assay: Antiproliferative activity against human MCF7 cells assessed as reduction in cell viability […] by MTT assay; format: functional, cell-based
[13] = tested on: HeLa; assay: Antiproliferative activity against human HeLa cells assessed as reduction in cell viability […] by MTT assay; format: functional, cell-based
[14] = tested on: 16HBE14o-; assay: Cytotoxicity against human 16HBE14o- cells assessed as cell viability incubated for 48 hrs by MTT assay; format: cell-based; settings: 36 h, in the assay text read “36 hrs” for “48 hrs”
How it was run: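 Cells were plated and grown 48 h at 37 °C, 5% CO2, in DMEM with 10% FBS. They were then given graded ligand concentrations for 36 h and treated with MTT (5 mg/ml) for 4 h in the dark. Formazan was dissolved in DMSO and absorbance read at 577 nm. IC50 was taken from a sigmoidal dose–response fit; three independent experiments.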

[15] = tested on: Quadruplex DNA [UNDEFINED MUTATION]; assay: Effect on confirmation of telomeric Htg24 G-quadruplex DNA G16C mutant (unknown origin) assessed as parallel topology at 5 uM at pH 7.4 by circular dichroism analysis; format: nucleic-acid assay; settings: Homo sapiens
How it was run: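 CD spectra recorded on G4-DNA and ligand, each at 5 μM, in 10 mM Tris-HCl, pH 7.4, with 60 mM KCl. Scan range 220–340 nm in a 1 mm quartz cuvette, 1 nm bandwidth and step, 0.5 s/point. Each spectrum is the average of three scans.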

[16] = tested on: Quadruplex DNA [UNDEFINED MUTATION]; assay: Binding affinity to telomeric Htg24 G-quadruplex DNA G3A mutant (unknown origin) assessed as negative fluorescence signal at 5 uM under pH condition 7.4 by fluorescence titration analysis; format: nucleic-acid assay; settings: Homo sapiens
How it was run: (§3)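 Ligand held at 5 μM and mixed with each Htg24 point mutant in Tris-HCl buffer containing 60 mM KCl, pH 7.4. Fluorescence was read, and the signal change was computed as (F mutant − F wild type)/F wild type.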

[17] = tested on: Quadruplex DNA [UNDEFINED MUTATION]; assay: Binding affinity to telomeric Htg24 G-quadruplex DNA G16C mutant (unknown origin) assessed as negative fluorescence signal at 5 uM under pH condition 7.4 by fluorescence titration analysis; format: nucleic-acid assay; settings: Homo sapiens
How it was run: (§4)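 Ligand 5 μM mixed with wild-type or point-mutant Htg24 in Tris-HCl buffer with 60 mM KCl; signal change calculated as (F mutant − F wild type)/F wild type.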

[18] = tested on: Quadruplex DNA [UNDEFINED MUTATION]; assay: Binding affinity to telomeric Htg24 G-quadruplex DNA G16T mutant (unknown origin) assessed as negative fluorescence signal at 5 uM under pH condition 7.4 by fluorescence titration analysis; format: nucleic-acid assay; settings: Homo sapiens; how it was run: as §4
[19] = tested on: Quadruplex DNA [UNDEFINED MUTATION]; assay: Binding affinity to telomeric Htg24 G-quadruplex DNA G17C mutant (unknown origin) assessed as negative fluorescence signal at 5 uM under pH condition 7.4 by fluorescence titration analysis; format: nucleic-acid assay; settings: Homo sapiens; how it was run: as §4
[20] = tested on: Quadruplex DNA [UNDEFINED MUTATION]; assay: Binding affinity to telomeric Htg24 G-quadruplex DNA G17T mutant (unknown origin) assessed as negative fluorescence signal at 5 uM under pH condition 7.4 by fluorescence titration analysis; format: nucleic-acid assay; settings: Homo sapiens; how it was run: as §4
[21] = tested on: Quadruplex DNA [UNDEFINED MUTATION]; assay: Binding affinity to telomeric Htg24 G-quadruplex DNA T18G mutant (unknown origin) assessed as negative fluorescence signal at 5 uM under pH condition 7.4 by fluorescence titration analysis; format: nucleic-acid assay; settings: Homo sapiens; how it was run: as §3
[22] = tested on: Quadruplex DNA [UNDEFINED MUTATION]; assay: Binding affinity to telomeric Htg24 G-quadruplex DNA G22A mutant (unknown origin) assessed as negative fluorescence signal at 5 uM under pH condition 7.4 by fluorescence titration analysis; format: nucleic-acid assay; settings: Homo sapiens; how it was run: as §3
[23] = tested on: Quadruplex DNA [UNDEFINED MUTATION]; assay: Binding affinity to telomeric Htg24 G-quadruplex DNA G21C mutant (unknown origin) assessed as strong fluorescence signal at 5 uM under pH condition 7.4 by fluorescence titration analysis; format: nucleic-acid assay; settings: Homo sapiens; how it was run: as §4
[24] = tested on: Quadruplex DNA [UNDEFINED MUTATION]; assay: Binding affinity to telomeric Htg24 G-quadruplex DNA G21T mutant (unknown origin) assessed as strong fluorescence signal at 5 uM under pH condition 7.4 by fluorescence titration analysis; format: nucleic-acid assay; settings: Homo sapiens; how it was run: as §3
[25] = tested on: Quadruplex DNA [UNDEFINED MUTATION]; assay: Binding affinity to telomeric Htg24 G-quadruplex DNA G23A mutant (unknown origin) assessed as fluorescence signal at 5 uM under pH condition 7.4 by fluorescence titration analysis; format: nucleic-acid assay; settings: Homo sapiens; how it was run: as §3

- Kb [1]: 367000 M⁻¹
- Kb [2]: 309000 M⁻¹
- Activity [3]: 642 nm
- Kd [4]: 0.65 µM
- Activity [5]: Active
- Drug uptake [9]: Active
- Drug uptake [10]: Active
- IC50 [11]: 12.8 µM
- IC50 [12]: 14.5 µM
- IC50 [13]: 16.3 µM
- Activity [15]: Active
- Activity [16]: Active
- Activity [17]: Active
- Activity [18]: Active
- Activity [19]: Active
- Activity [20]: Active
- Activity [21]: Active
- Activity [22]: Active
- Activity [23]: Active
- Activity [24]: Active
- Activity [25]: inactive
Compound: CN(C)c1ccc(/C=C/c2cc(/C=C3\Sc4ccccc4N3CCCN3CCOCC3)c3ccccc3[n+]2C)cc1.[I-]
- Activity [6]: Active
- Activity [7]: Active
- Activity [8]: Active
- IC50 [14]: 52.3 µM
